Active and inactive are the calls of the source. The calls are words filed in the database; no cut-off is given here.
What was measured:
KMS-12-PE = assay: Upregulation of DOT1L in human KMS-12-PE cells by qRT-PCR analysis; type: functional, cell-based
Outline: (§1)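 Basal DOT1L transcript in untreated myeloma cell lines measured by qRT-PCR, normalized to ACTB; mean of 3 replicates with SEM.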

U-266 = assay: Upregulation of DOT1L in human U-266 cells by qRT-PCR analysis; type: functional, cell-based; outline: as §1
MM1.S [1] = assay: Upregulation of IFN in human MM1.S cells assessed as increase in IFI44 gene at 1 uM for 6 days by qRT-PCR analysis; type: functional, cell-based; conditions: time 6.0 day
RPMI-8226 [2] = assay: Upregulation of AGPAT9 gene in human RPMI-8226 cells at 1 uM for 6 days by; type: functional, cell-based; conditions: time 6.0 day
RPMI-8226 [3] = assay: Upregulation of AIF1 gene in human RPMI-8226 cells at 1 uM for 6 days by; type: functional, cell-based; conditions: time 6.0 day
RPMI-8226 [4] = assay: Upregulation of BATF3 gene in human RPMI-8226 cells at 1 uM for 6 days by; type: functional, cell-based; conditions: time 6.0 day
RPMI-8226 [5] = assay: Upregulation of CACNB3 gene in human RPMI-8226 cells at 1 uM for 6 days by; type: functional, cell-based; conditions: time 6.0 day
RPMI-8226 [6] = assay: Upregulation of CCDC74B gene in human RPMI-8226 cells at 1 uM for 6 days by; type: functional, cell-based; conditions: time 6.0 day
RPMI-8226 [7] = assay: Upregulation of CFH gene in human RPMI-8226 cells at 1 uM for 6 days by; type: functional, cell-based; conditions: time 6.0 day
RPMI-8226 [8] = assay: Upregulation of CHRNA6 gene in human RPMI-8226 cells at 1 uM for 6 days by; type: functional, cell-based; conditions: time 6.0 day
Outline: (§2)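 Human myeloma lines RPMI-8226 and MM.1S exposed to 1 μM DOT1L inhibitor, or DMSO, for 6 days. Whole-genome expression profiled on gene expression microarray.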

RPMI-8226 [9] = assay: Upregulation of ID2 gene in human RPMI-8226 cells at 1 uM for 6 days by; type: functional, cell-based; conditions: time 6.0 day
RPMI-8226 [10] = assay: Upregulation of IGFBP6 gene in human RPMI-8226 cells at 1 uM for 6 days by; type: functional, cell-based; conditions: time 6.0 day
RPMI-8226 [11] = assay: Upregulation of MME gene in human RPMI-8226 cells at 1 uM for 6 days by; type: functional, cell-based; conditions: time 6.0 day
RPMI-8226 [12] = assay: Upregulation of NREP gene in human RPMI-8226 cells at 1 uM for 6 days by; type: functional, cell-based; conditions: time 6.0 day
RPMI-8226 [13] = assay: Upregulation of NXF3 gene in human RPMI-8226 cells at 1 uM for 6 days by; type: functional, cell-based; conditions: time 6.0 day
RPMI-8226 [14] = assay: Upregulation of RIMBP3 gene in human RPMI-8226 cells at 1 uM for 6 days by; type: functional, cell-based; conditions: time 6.0 day
RPMI-8226 [15] = assay: Upregulation of ZG16B gene in human RPMI-8226 cells at 1 uM for 6 days by; type: functional, cell-based; conditions: time 6.0 day
MM1.S [16] = assay: Upregulation of CAPG gene in human MM1.S cells at 1 uM for 6 days by; type: functional, cell-based; conditions: time 6.0 day
MM1.S [17] = assay: Upregulation of CCDC96 gene in human MM1.S cells at 1 uM for 6 days by; type: functional, cell-based; conditions: time 6.0 day
MM1.S [18] = assay: Upregulation of FAM200B gene in human MM1.S cells at 1 uM for 6 days by; type: functional, cell-based; conditions: time 6.0 day; outline: as §2
MM1.S [19] = assay: Upregulation of FNBP1L gene in human MM1.S cells at 1 uM for 6 days by; type: functional, cell-based; conditions: time 6.0 day; outline: as §2
MM1.S [20] = assay: Upregulation of GRHL3 gene in human MM1.S cells at 1 uM for 6 days by; type: functional, cell-based; conditions: time 6.0 day; outline: as §2
MM1.S [21] = assay: Upregulation of HLA-DPB1 gene in human MM1.S cells at 1 uM for 6 days by; type: functional, cell-based; conditions: time 6.0 day; outline: as §2
MM1.S [22] = assay: Upregulation of HLA-DQB1 gene in human MM1.S cells at 1 uM for 6 days by; type: functional, cell-based; conditions: time 6.0 day
MM1.S [23] = assay: Upregulation of MMP9 gene in human MM1.S cells at 1 uM for 6 days by; type: functional, cell-based; conditions: time 6.0 day
MM1.S [24] = assay: Upregulation of MS4A4A gene in human MM1.S cells at 1 uM for 6 days by; type: functional, cell-based; conditions: time 6.0 day
MM1.S [25] = assay: Upregulation of MYOF gene in human MM1.S cells at 1 uM for 6 days by; type: functional, cell-based; conditions: time 6.0 day
MM1.S [26] = assay: Upregulation of NREP gene in human MM1.S cells at 1 uM for 6 days by; type: functional, cell-based; conditions: time 6.0 day
MM1.S [27] = assay: Upregulation of POPDC2 gene in human MM1.S cells at 1 uM for 6 days by; type: functional, cell-based; conditions: time 6.0 day
MM1.S [28] = assay: Upregulation of PRRT2 gene in human MM1.S cells at 1 uM for 6 days by; type: functional, cell-based; conditions: time 6.0 day
MM1.S [29] = assay: Upregulation of PTGER4 gene in human MM1.S cells at 1 uM for 6 days by; type: functional, cell-based; conditions: time 6.0 day
MM1.S [30] = assay: Upregulation of PYCARD gene in human MM1.S cells at 1 uM for 6 days by; type: functional, cell-based; conditions: time 6.0 day
MM1.S [31] = assay: Upregulation of SAP30L gene in human MM1.S cells at 1 uM for 6 days by; type: functional, cell-based; conditions: time 6.0 day
MM1.S [32] = assay: Upregulation of SGK1 gene in human MM1.S cells at 1 uM for 6 days by; type: functional, cell-based; conditions: time 6.0 day
MM1.S [33] = assay: Upregulation of SNX10 gene in human MM1.S cells at 1 uM for 6 days by; type: functional, cell-based; conditions: time 6.0 day
MM1.S [34] = assay: Upregulation of TLE1 gene in human MM1.S cells at 1 uM for 6 days by; type: functional, cell-based; conditions: time 6.0 day
MM1.S [35] = assay: Upregulation of TP53I11 gene in human MM1.S cells at 1 uM for 6 days by; type: functional, cell-based; conditions: time 6.0 day
MM1.S [36] = assay: Upregulation of ZG16B gene in human MM1.S cells at 1 uM for 6 days by; type: functional, cell-based; conditions: time 6.0 day
MM1.S [37] = assay: Effect on human MM1.S cells assessed as change in IRF4 mRNA level at 1 uM for 6 days by qRT-PCR analysis; conditions: time 6.0 day
RPMI-8226 [38] = assay: Effect on human RPMI-8226 cells assessed as change in IRF4 mRNA level at 1 uM for 6 days by qRT-PCR analysis; conditions: time 6.0 day
RPMI-8226 [39] = assay: Induction of apoptosis in human RPMI-8226 cells assessed as early apoptotic cells at 1 uM for 6 days by annexin-V based propidium iodide staining based flow cytometric analysis (reference value: 6.19%); type: functional; conditions: time 6 day
MM1.S [40] = assay: Induction of apoptosis in human MM1.S cells assessed as late apoptotic cells at 1 uM for 6 days by annexin-V based propidium iodide staining based flow cytometric analysis (reference value: 13.4%); type: functional; conditions: time 6 day
RPMI-8226 [41] = assay: Effect on human RPMI-8226 cells assessed as change in KLF2 mRNA level at 1 uM for 3 days by ChIP-qPCR analysis; type: functional, cell-based; conditions: time 3.0 day
Outline: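 ChIP-qPCR for H3K79me2 at IRF4-MYC signaling genes after 1 μM inhibitor or DMSO for 3 days. Signal normalized to input DNA. An intergenic region 28 kb upstream of KLF2 served as negative control. Mean of 3 replications ± SEM.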

MM1.S [42] = assay: Upregulation of IFN in human MM1.S cells assessed as increase in IFIT1 gene at 1 uM for 6 days by qRT-PCR analysis; type: functional, cell-based; conditions: time 6.0 day
RPMI-8226 [43] = assay: Upregulation of IFN in human RPMI-8226 cells assessed as increase in IFITM1 gene at 1 uM for 6 days by qRT-PCR analysis; type: functional, cell-based; conditions: time 6.0 day
MM1.S [44] = assay: Upregulation of IFN in human MM1.S cells assessed as increase in IFI44 gene at 1 uM for 6 days by qRT-PCR analysis; conditions: time 6.0 day

CC(C)N(CCCNC(=O)Nc1ccc(C(C)(C)C)cc1)C[C@H]1O[C@@H](n2cc(Br)c3c(N)ncnc32)[C@H](O)[C@@H]1O
Activity (KMS-12-PE): Active
Activity (U-266): Active
Activity (MM1.S [1]): Active
Activity (RPMI-8226 [2]): Active
Activity (RPMI-8226 [3]): Active
Activity (RPMI-8226 [4]): Active
Activity (RPMI-8226 [5]): Active
Activity (RPMI-8226 [6]): Active
Activity (RPMI-8226 [7]): Active
Activity (RPMI-8226 [8]): Active
Activity (RPMI-8226 [9]): Active
Activity (RPMI-8226 [10]): Active
Activity (RPMI-8226 [11]): Active
Activity (RPMI-8226 [12]): Active
Activity (RPMI-8226 [13]): Active
Activity (RPMI-8226 [14]): Active
Activity (RPMI-8226 [15]): Active
Activity (MM1.S [16]): Active
Activity (MM1.S [17]): Active
Activity (MM1.S [18]): Active
Activity (MM1.S [19]): Active
Activity (MM1.S [20]): Active
Activity (MM1.S [21]): Active
Activity (MM1.S [22]): Active
Activity (MM1.S [23]): Active
Activity (MM1.S [24]): Active
Activity (MM1.S [25]): Active
Activity (MM1.S [26]): Active
Activity (MM1.S [27]): Active
Activity (MM1.S [28]): Active
Activity (MM1.S [29]): Active
Activity (MM1.S [30]): Active
Activity (MM1.S [31]): Active
Activity (MM1.S [32]): Active
Activity (MM1.S [33]): Active
Activity (MM1.S [34]): Active
Activity (MM1.S [35]): Active
Activity (MM1.S [36]): Active
Activity (MM1.S [37]): Active
Activity (RPMI-8226 [38]): Active

CC(C)N(C[C@H]1O[C@@H](n2cnc3c(N)ncnc32)[C@H](O)[C@@H]1O)[C@H]1C[C@@H](CCc2nc3cc(C(C)(C)C)ccc3[nH]2)C1 [PINOMETOSTAT]
Activity (RPMI-8226 [39]): 22.4%
Activity (MM1.S [40]): 27.8%
Activity (RPMI-8226 [41]): Active
Activity (MM1.S [42]): Active
Activity (RPMI-8226 [43]): Active
Activity (MM1.S [44]): Active
